Assay results: publication PMC9085298 (RSC Advances, 2018)
Converted amounts (≈) assume the structure as drawn.

How the values were obtained:
HepDES19 cells [1] = test: MTS cytotoxicity assay; format: cell-based; conditions: read-out: CC50 (MTS); HepDES19 cells, 72 h, mitochondrial function
In short: (§1)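 HepDES19 cells seeded at 1.0 × 10^4/well in DMEM with 10% FBS, 1% penicillin/streptomycin, 1% nonessential amino acids and 1% glutamine. Test compound in medium (1% DMSO final) added 48 h after plating, triplicate per concentration. After 72 h, MTS added for 90 min; absorbance at 490 nm. CC50 is 50% viability loss versus untreated cells, from a variable-slope log[inhibitor]–response fit.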

[2] = tested on: Staphylococcus aureus (ATCC 29213); test: MIC80 by broth microdilution; format: cell-based; conditions: for Bacteria MIC80 S. aureus (29213): concentration inhibiting growth ≥80% vs vehicle, 16–24 h, 35 °C; for MIC80: Staphylococcus aureus, ATCC29213, read-out: Bacteria MIC80 S. aureus (29213)
In short: (§2)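 CLSI broth microdilution in cation-adjusted Mueller–Hinton II broth with a 1.5-fold test-compound dilution series. Overnight culture adjusted to 5 × 10^5 CFU mL−1 final. Incubated 16–24 h at 35 °C ± 2 °C, then growth read by absorbance (OD600). MIC80 is the concentration giving ≥80% growth inhibition versus vehicle-treated cultures. Each value is the average of at least two independent determinations.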

[3] = tested on: C. neoformans var grubii, KN99 (serotype A, MATα); test: Inhibition of C. neoformans growth; format: cell-based, Cryptococcus neoformans
In short: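 Test compound 0.19–50 μM, 48 h at 35 °C, density read at OD650. Growth expressed as % of DMSO-only cells. MIC80 is the minimal concentration inhibiting 80% growth versus vehicle. Triplicates; average of ≥2 independent assays.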

HepDES19 cells [4] = test: Neutral red cytotoxicity assay; format: cell-based; conditions: read-out: CC50 (neutral red); HepDES19 cells, 72 h, lysosomal function
In short: (§3)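 HepDES19 cells seeded at 1.0 × 10^4/well in DMEM with 10% FBS, 1% penicillin/streptomycin, 1% nonessential amino acids and 1% glutamine. Test compound (1% DMSO final) added 48 h after plating, triplicate per concentration, and incubated 72 h. Viability measured by neutral red uptake. CC50 is 50% inhibition versus vehicle control, from a 4-variable slope fit of log-transformed data.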

[5] = tested on: Acinetobacter baumannii (from a patient); test: MIC80 by broth microdilution; format: cell-based; conditions: for MIC80: Acinetobacter baumannii, read-out: Bacteria MIC80 A. baumannii (from a patient)
In short: as §2

MTS cytotoxicity assay = format: cell-based; conditions: human, HepDES19 cells (hepatoblastoma cells)
In short: as §1

[6] = tested on: Escherichia coli (ATCC 35218); test: MIC80 by broth microdilution; format: cell-based; conditions: for MIC80: Escherichia coli, ATCC35218, read-out: Bacteria MIC80 E. coli (35218)
In short: as §2

[7] = Neutral red cytotoxicity assay; format: cell-based; conditions: human, HepDES19 cells (hepatoblastoma cells)
In short: as §3

[8] = tested on: Pseudomonas aeruginosa (ATCC 27853); test: MIC80 by broth microdilution; format: cell-based; conditions: concentration inhibiting growth ≥80% vs vehicle; 16–24 h, 35 °C
In short: as §2

[9] = concentration inhibiting growth ≥80% vs vehicle, 16–24 h, 35 °C

Row | Molecule | CC50 (HepDES19 cells [1]) | Bacteria MIC80 S. aureus (29213) [2] | C. neoformans MIC80 ([3]; minimal concentration inhibiting 80% of growth, 48 h, 35 °C, YNB-02 + 1% DMSO) | CC50 (HepDES19 cells [4]) | MIC80 [5] | CC50 at 72 h (MTS cytotoxicity assay) | MIC80 [2] | fold increase in antibacterial activity against S. aureus ([2]; relative to natural product 2) | MIC80 [6] | CC50 at 72 h [7] | fold less activity against C. neoformans ([3]; relative to hydroxy tropolone 2) | Bacteria MIC80 A. baumannii (from a patient) [5, 9] | Bacteria MIC80 P. aeruginosa (27853) [8] | Bacteria MIC80 E. coli (35218) [6, 9]
1 | 7-Hydroxy-3-isopropylcyclohepta-2,4,5-triene-1-thione [Compound 11] | 64.2 µM | 16 µM | 24 µM | 30.4 µM |  |  |  |  |  |  |  |  |  | 
2 | Cc1ccc(S(=O)(=O)Oc2cc(C(C)C)cccc2=O)cc1 [Compound 9, 4-(1-Methylethyl)-2-[[(4-methylphenyl)sulfonyl]oxy]-2,4,6-cycloheptatrien-1-one] |  |  |  |  | > 100 µM | 34.2 µM | 8.8 µM (≈ 2.8 µg/mL) | 8 fold | > 100 µM | 19.5 µM |  |  |  | 
3 | CC(C)c1cccc(=S)c(O)c1 [Compound 10, 2-Hydroxy-4-isopropylcyclohepta-2,4,6-triene-1-thione] |  |  |  |  | > 100 µM | 95 µM | > 100 µM |  | > 100 µM | 39.7 µM | > 2 fold |  |  | 
4 | Cc1ccc(S(=O)(=O)Oc2cccc(C(C)C)cc2=O)cc1 [Compound 8, 6-(1-Methylethyl)-2-[[(4-methylphenyl)sulfonyl]oxy]-2,4,6-cycloheptatrien-1-one] |  | >100 µM |  |  | > 100 µM | 33.6 µM | > 100 µM |  | > 100 µM | 31.8 µM |  | >100 µM | >100 µM | >100 µM
